Experimental data taken from BindingDB's records for doi:10.1016/j.bmcl.2015.12.102 (Reset Therapeutics, 2016).
pEC50: −log10 of the molar value.

Molecular target: T1, Period circadian protein homolog 2 (Homo sapiens, UniProt O15055)
T1 sequence (O15055 whole entry): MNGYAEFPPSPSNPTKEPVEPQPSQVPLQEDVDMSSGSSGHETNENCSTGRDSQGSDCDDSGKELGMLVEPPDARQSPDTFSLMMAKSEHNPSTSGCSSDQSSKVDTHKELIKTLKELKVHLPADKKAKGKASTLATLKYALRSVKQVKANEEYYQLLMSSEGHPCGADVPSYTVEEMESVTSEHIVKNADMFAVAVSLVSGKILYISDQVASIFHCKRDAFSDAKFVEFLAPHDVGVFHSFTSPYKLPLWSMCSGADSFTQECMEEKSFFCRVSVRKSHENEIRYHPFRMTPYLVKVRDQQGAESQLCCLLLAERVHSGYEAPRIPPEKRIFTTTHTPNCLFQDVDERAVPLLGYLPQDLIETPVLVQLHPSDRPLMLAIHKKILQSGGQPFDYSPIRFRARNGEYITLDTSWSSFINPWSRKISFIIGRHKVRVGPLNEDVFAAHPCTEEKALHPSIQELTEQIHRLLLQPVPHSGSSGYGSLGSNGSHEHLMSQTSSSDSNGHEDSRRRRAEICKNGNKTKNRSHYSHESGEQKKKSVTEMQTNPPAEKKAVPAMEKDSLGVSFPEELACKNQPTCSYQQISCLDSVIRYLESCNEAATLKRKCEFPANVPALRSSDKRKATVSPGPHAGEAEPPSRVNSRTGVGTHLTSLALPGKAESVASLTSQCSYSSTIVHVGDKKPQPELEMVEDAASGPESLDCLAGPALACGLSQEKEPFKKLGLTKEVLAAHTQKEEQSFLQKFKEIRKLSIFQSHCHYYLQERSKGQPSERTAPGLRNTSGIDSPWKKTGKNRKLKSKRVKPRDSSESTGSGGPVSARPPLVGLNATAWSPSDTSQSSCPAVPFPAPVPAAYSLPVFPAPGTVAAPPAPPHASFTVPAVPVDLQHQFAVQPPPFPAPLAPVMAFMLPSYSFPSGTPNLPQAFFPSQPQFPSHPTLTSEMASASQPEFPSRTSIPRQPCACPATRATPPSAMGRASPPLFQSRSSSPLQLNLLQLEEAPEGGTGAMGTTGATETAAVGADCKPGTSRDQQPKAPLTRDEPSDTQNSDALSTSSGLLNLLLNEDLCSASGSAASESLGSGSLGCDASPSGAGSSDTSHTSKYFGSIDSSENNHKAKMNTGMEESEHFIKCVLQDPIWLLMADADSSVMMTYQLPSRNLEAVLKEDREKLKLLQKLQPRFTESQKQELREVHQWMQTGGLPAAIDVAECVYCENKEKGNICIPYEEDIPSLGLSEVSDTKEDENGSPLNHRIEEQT
Experiment: Reduction of amplitude effect of PER2 in human U2OS cells harboring Per2-dLuc luciferase reporter gene assessed as effects on circadian rhythms
Summary of the method: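 Human osteosarcoma U2OS cells carrying a Per2-dLuc luciferase reporter, treated continuously; circadian luminescence rhythm amplitude followed. 8-point threefold dilution series; EC50 taken as concentration giving 50% of the compound's own maximal response (titrations without plateau give no EC50).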

Q: How did the pEC50 turn out when CCN(CC(O)Cn1c2ccccc2c2ccccc21)S(C)(=O)=O (stereo unspecified) was run?
A: 6.30

Q: With CS(=O)(=O)N(CC(O)Cn1c2ccccc2c2ccccc21)C1CCC1 (stereo unspecified) as the compound, how does the pEC50 read?
A: 6.89

Q: CS(=O)(=O)N(Cc1ccccc1)CC(O)Cn1c2ccccc2c2ccccc21 (stereo unspecified) was tested. Which pEC50 did it give?
A: 6.09

Q: How did the pEC50 turn out when CS(=O)(=O)N(CC(O)Cn1c2ccccc2c2ccccc21)c1ccc(F)cc1 (stereo unspecified) was run?
A: 6.03

Q: O=S(=O)(Cc1ccccc1)N(Cc1ccco1)CC(O)Cn1c2ccccc2c2ccccc21 (stereo unspecified) was tested. Which pEC50 did it give?
A: 6.38

Q: How did the pEC50 turn out when CN1CCCN(CC(O)Cn2c3ccccc3c3ccccc32)S1(=O)=O (stereo unspecified) was run?
A: 6.14

Q: O=S1(=O)CCN1CC(O)Cn1c2ccccc2c2ccccc21 (stereo unspecified) was tested. Which pEC50 did it give?
A: 6.72

Q: With CS(=O)(=O)N(CC(O)Cn1c2ccccc2c2ccccc21)C1CCCCC1 (stereo unspecified) as the compound, how does the pEC50 read?
A: 6.27

Q: With CCCS(=O)(=O)N(Cc1ccco1)CC(O)Cn1c2ccccc2c2ccccc21 (stereo unspecified) as the compound, how does the pEC50 read?
A: 6.29

Q: How did the pEC50 turn out when CS(=O)(=O)N(CC(O)Cn1c2ccccc2c2ccccc21)c1cccc(F)c1 (stereo unspecified) was run?
A: 6.40

Q: CN1CCN(CC(O)Cn2c3ccccc3c3ccccc32)S1(=O)=O (stereo unspecified) was tested. Which pEC50 did it give?
A: 6.88

Q: CCCN(CC(O)Cn1c2ccccc2c2ccccc21)S(C)(=O)=O (stereo unspecified) was tested. Which pEC50 did it give?
A: 6.39

Q: How did the pEC50 turn out when CS(=O)(=O)NCC(O)Cn1c2ccccc2c2ccccc21 (stereo unspecified) was run?
A: 6.32

Q: O=S1(=O)COCCN1CC(O)Cn1c2ccccc2c2ccccc21 (stereo unspecified) was tested. Which pEC50 did it give?
A: 7.14

Q: How did the pEC50 turn out when CCCCS(=O)(=O)N(Cc1ccco1)CC(O)Cn1c2ccccc2c2ccccc21 (stereo unspecified) was run?
A: 6.43

Q: With CS(=O)(=O)N(CC(O)Cn1c2ccccc2c2ccccc21)C1CCCC1 (stereo unspecified) as the compound, how does the pEC50 read?
A: 6.51

Q: O=S(=O)(C1CCOC1)N(Cc1ccco1)CC(O)Cn1c2ccccc2c2ccccc21 (stereo unspecified) was tested. Which pEC50 did it give?
A: 5.93

Q: With CS(=O)(=O)N(CC(O)Cn1c2ccccc2c2ccccc21)c1ccccc1 (stereo unspecified) as the compound, how does the pEC50 read?
A: 6.57

Q: With O=S1(=O)CCCN1CC(O)Cn1c2ccccc2c2ccccc21 (stereo unspecified) as the compound, how does the pEC50 read?
A: 6.84

Q: With CS(=O)(=O)N(CC(O)Cn1c2ccccc2c2ccccc21)c1ccccc1F (stereo unspecified) as the compound, how does the pEC50 read?
A: 5.59

Q: With CN(CC(O)Cn1c2ccccc2c2ccccc21)S(C)(=O)=O (stereo unspecified) as the compound, how does the pEC50 read?
A: 6.11

Q: How did the pEC50 turn out when CC(C)S(=O)(=O)N(Cc1ccco1)CC(O)Cn1c2ccccc2c2ccccc21 (stereo unspecified) was run?
A: 6.36

Q: How did the pEC50 turn out when CS(=O)(=O)N(CC(O)Cn1c2ccccc2c2ccccc21)C1CC(F)(F)C1 (stereo unspecified) was run?
A: 5.90

Q: With O=S(=O)(c1ccccc1)N(Cc1ccco1)CC(O)Cn1c2ccccc2c2ccccc21 (stereo unspecified) as the compound, how does the pEC50 read?
A: 5.96

Q: How did the pEC50 turn out when O=S1(=O)NCCCN1CC(O)Cn1c2ccccc2c2ccccc21 (stereo unspecified) was run?
A: 6.42

Q: How did the pEC50 turn out when CS(=O)(=O)N(CC(O)Cn1c2ccccc2c2ccccc21)C1CCOCC1 (stereo unspecified) was run?
A: 6.09

Q: How did the pEC50 turn out when O=S1(=O)NCCN1CC(O)Cn1c2ccccc2c2ccccc21 (stereo unspecified) was run?
A: 7.38

Q: O=S(=O)(C1CCCCC1)N(Cc1ccco1)CC(O)Cn1c2ccccc2c2ccccc21 (stereo unspecified) was tested. Which pEC50 did it give?
A: 6.00

Q: With CC(C)CS(=O)(=O)N(Cc1ccco1)CC(O)Cn1c2ccccc2c2ccccc21 (stereo unspecified) as the compound, how does the pEC50 read?
A: 6.44

Q: With CS(=O)(=O)N(CC(O)Cn1c2ccccc2c2ccccc21)C1COC1 (stereo unspecified) as the compound, how does the pEC50 read?
A: 5.45

Q: CCS(=O)(=O)N(Cc1ccco1)CC(O)Cn1c2ccccc2c2ccccc21 (stereo unspecified) was tested. Which pEC50 did it give?
A: 6.71

Q: How did the pEC50 turn out when CC(C)N(CC(O)Cn1c2ccccc2c2ccccc21)S(C)(=O)=O (stereo unspecified) was run?
A: 6.29

Q: How did the pEC50 turn out when CS(=O)(=O)N(Cc1ccco1)CC(O)Cn1c2ccccc2c2ccccc21 (stereo unspecified) [N-(3-carbazol-9-yl-2-hydroxypropyl)-N-(furan-2-ylmethyl)methanesulfonamide] was run?
A: 6.06

Q: How did the pEC50 turn out when O=S(=O)(C1CC1)N(Cc1ccco1)CC(O)Cn1c2ccccc2c2ccccc21 (stereo unspecified) was run?
A: 6.25

Q: With COCCN(CC(O)Cn1c2ccccc2c2ccccc21)S(C)(=O)=O (stereo unspecified) as the compound, how does the pEC50 read?
A: 5.99

Q: CS(=O)(=O)N(CC(O)Cn1c2ccccc2c2ccccc21)c1ccccn1 (stereo unspecified) was tested. Which pEC50 did it give?
A: < 5.00

Q: With O=S1(=O)CCCCN1CC(O)Cn1c2ccccc2c2ccccc21 (stereo unspecified) as the compound, how does the pEC50 read?
A: 6.76

Q: How did the pEC50 turn out when CS(=O)(=O)N(CC(O)Cn1c2ccccc2c2ccccc21)C1CC1 (stereo unspecified) was run?
A: 6.35

Q: With COCCS(=O)(=O)N(Cc1ccco1)CC(O)Cn1c2ccccc2c2ccccc21 (stereo unspecified) as the compound, how does the pEC50 read?
A: 6.54

Q: CS(=O)(=O)N(CC(O)Cn1c2ccccc2c2ccccc21)C1CCC(F)(F)CC1 (stereo unspecified) was tested. Which pEC50 did it give?
A: 6.16

Q: CC(C)CN(CC(O)Cn1c2ccccc2c2ccccc21)S(C)(=O)=O (stereo unspecified) was tested. Which pEC50 did it give?
A: 6.75
